Measured values taken from ChEMBL document CHEMBL4689842, “EUbOPEN Chemogenomics Library wave 1” (2021).

Assays:
[1] = system: U2OS; test: Multiplex assay against U2OS; format: toxicity, cell-based; details: human
In short: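 Hoechst33342, BioTracker Green Microtubule Cytoskeleton Dye, MitoTracker Red and Annexin V Alexa Fluor 680 were added to live cells at seeding, and imaging on a CQ1 microscope at 37°C and 5% CO2 followed compound addition. Gating by CellPathfinder machine learning separated cells into Hoechst high-intensity objects or normal cells, then normal cells into healthy, pyknosed or fragmented nuclei, then pyknosed cells into mitotic or apoptotic. Per cents of healthy-nucleus cells are reported for the tubulin, mitochondrial-mass and membrane-permeability phenotypes.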

[2] = system: Fibroblast; test: Incucyte cell viability with human fibroblast; format: toxicity, cell-based; details: 10 µM, compound concentration 10 uM; further: filed as whole numbers so only -1 and 0 and 1 occur
[3] = 12 h, 1 µM, compound concentration 1 uM, replicate 1
[4] = 12 h, 1 µM, compound concentration 1 uM, replicate 2
[5] = 12 h, 10 µM, compound concentration 10 uM, replicate 1
[6] = 12 h, 10 µM, compound concentration 10 uM, replicate 2
[7] = 24 h, 1 µM, compound concentration 1 uM, replicate 1
[8] = 24 h, 1 µM, compound concentration 1 uM, replicate 2
[9] = 24 h, 10 µM, compound concentration 10 uM, replicate 1
[10] = 24 h, 10 µM, compound concentration 10 uM, replicate 2
[11] = 48 h, 1 µM, compound concentration 1 uM, replicate 1
[12] = 48 h, 1 µM, compound concentration 1 uM, replicate 2
[13] = 48 h, 10 µM, compound concentration 10 uM, replicate 1
[14] = 48 h, 10 µM, compound concentration 10 uM, replicate 2

CC(C)[C@H](CO)Nc1nc(Nc2cccc(Cl)c2)c2ncn(C(C)C)c2n1 [PURVALANOLA]
Population Apoptotic (%) [1, 3]: 58% | Population Fragmented Nuclei (%) [1, 3]: 13% | Population Healthy Nuclei (%) [1, 3]: 76% | Population Hoechst High Intensity Objects (%) [1, 3]: 12% | Population Membrane Permeable-Phenotype (%) [1, 3]: 1% | Population Mitochondria Different-Phenotype (%) [1, 3]: 15% | Population Mitotic Cells (%) [1, 3]: 41% | Population Normal (%) [1, 3]: 87% | Population Pyknosed Nuclei (%) [1, 3]: 10% | Population Tubulin-Different-Phenotype (%) [1, 3]: 12% | Total Cell Count [1, 3]: 212 | Population Apoptotic (%) [1, 4]: 50% | Population Fragmented Nuclei (%) [1, 4]: 8% | Population Healthy Nuclei (%) [1, 4]: 88% | Population Hoechst High Intensity Objects (%) [1, 4]: 10% | Population Membrane Permeable-Phenotype (%) [1, 4]: 7% | Population Mitochondria Different-Phenotype (%) [1, 4]: 21% | Population Mitotic Cells (%) [1, 4]: 50% | Population Normal (%) [1, 4]: 89% | Population Pyknosed Nuclei (%) [1, 4]: 3% | Population Tubulin-Different-Phenotype (%) [1, 4]: 15% | Total Cell Count [1, 4]: 111 | Population Apoptotic (%) [1, 5]: 68% | Population Fragmented Nuclei (%) [1, 5]: 23% | Population Healthy Nuclei (%) [1, 5]: 55% | Population Hoechst High Intensity Objects (%) [1, 5]: 13% | Population Membrane Permeable-Phenotype (%) [1, 5]: 39% | Population Mitochondria Different-Phenotype (%) [1, 5]: 96% | Population Mitotic Cells (%) [1, 5]: 32% | Population Normal (%) [1, 5]: 86% | Population Pyknosed Nuclei (%) [1, 5]: 21% | Population Tubulin-Different-Phenotype (%) [1, 5]: 100% | Total Cell Count [1, 5]: 129 | Population Apoptotic (%) [1, 6]: 83% | Population Fragmented Nuclei (%) [1, 6]: 13% | Population Healthy Nuclei (%) [1, 6]: 79% | Population Hoechst High Intensity Objects (%) [1, 6]: 7% | Population Membrane Permeable-Phenotype (%) [1, 6]: 23% | Population Mitochondria Different-Phenotype (%) [1, 6]: 95% | Population Mitotic Cells (%) [1, 6]: 16% | Population Normal (%) [1, 6]: 92% | Population Pyknosed Nuclei (%) [1, 6]: 6% | Population Tubulin-Different-Phenotype (%) [1, 6]: 98% | Total Cell Count [1, 6]: 66 | Population Apoptotic (%) [1, 7]: 36% | Population Fragmented Nuclei (%) [1, 7]: 10% | Population Healthy Nuclei (%) [1, 7]: 80% | Population Hoechst High Intensity Objects (%) [1, 7]: 5% | Population Membrane Permeable-Phenotype (%) [1, 7]: 3% | Population Mitochondria Different-Phenotype (%) [1, 7]: 7% | Population Mitotic Cells (%) [1, 7]: 63% | Population Normal (%) [1, 7]: 94% | Population Tubulin-Different-Phenotype (%) [1, 7]: 6% | Total Cell Count [1, 7]: 221 | Population Apoptotic (%) [1, 8]: 60% | Population Fragmented Nuclei (%) [1, 8]: 8% | Population Healthy Nuclei (%) [1, 8]: 83% | Population Hoechst High Intensity Objects (%) [1, 8]: 6% | Population Membrane Permeable-Phenotype (%) [1, 8]: 5% | Population Mitochondria Different-Phenotype (%) [1, 8]: 23% | Population Mitotic Cells (%) [1, 8]: 40% | Population Normal (%) [1, 8]: 93% | Population Pyknosed Nuclei (%) [1, 8]: 8% | Population Tubulin-Different-Phenotype (%) [1, 8]: 9% | Total Cell Count [1, 8]: 157 | Population Apoptotic (%) [1, 9]: 67% | Population Fragmented Nuclei (%) [1, 9]: 27% | Population Healthy Nuclei (%) [1, 9]: 48% | Population Hoechst High Intensity Objects (%) [1, 9]: 16% | Population Membrane Permeable-Phenotype (%) [1, 9]: 55% | Population Mitochondria Different-Phenotype (%) [1, 9]: 100% | Population Mitotic Cells (%) [1, 9]: 32% | Population Normal (%) [1, 9]: 83% | Population Pyknosed Nuclei (%) [1, 9]: 24% | Population Tubulin-Different-Phenotype (%) [1, 9]: 100% | Total Cell Count [1, 9]: 133 | Population Apoptotic (%) [1, 10]: 80% | Population Fragmented Nuclei (%) [1, 10]: 16% | Population Healthy Nuclei (%) [1, 10]: 65% | Population Hoechst High Intensity Objects (%) [1, 10]: 8% | Population Membrane Permeable-Phenotype (%) [1, 10]: 50% | Population Mitotic Cells (%) [1, 10]: 20% | Population Normal (%) [1, 10]: 91% | Population Pyknosed Nuclei (%) [1, 10]: 17% | Total Cell Count [1, 10]: 66 | Population Fragmented Nuclei (%) [1, 11]: 12% | Population Healthy Nuclei (%) [1, 11]: 82% | Population Hoechst High Intensity Objects (%) [1, 11]: 4% | Population Membrane Permeable-Phenotype (%) [1, 11]: 4% | Population Mitochondria Different-Phenotype (%) [1, 11]: 14% | Population Normal (%) [1, 11]: 95% | Population Pyknosed Nuclei (%) [1, 11]: 5% | Population Tubulin-Different-Phenotype (%) [1, 11]: 7% | Total Cell Count [1, 11]: 219 | Population Apoptotic (%) [1, 12]: 60% | Population Fragmented Nuclei (%) [1, 12]: 4% | Population Healthy Nuclei (%) [1, 12]: 84% | Population Hoechst High Intensity Objects (%) [1, 12]: 5% | Population Membrane Permeable-Phenotype (%) [1, 12]: 6% | Population Mitochondria Different-Phenotype (%) [1, 12]: 25% | Population Mitotic Cells (%) [1, 12]: 40% | Population Normal (%) [1, 12]: 94% | Population Pyknosed Nuclei (%) [1, 12]: 11% | Population Tubulin-Different-Phenotype (%) [1, 12]: 10% | Total Cell Count [1, 12]: 168 | Population Apoptotic (%) [1, 13]: 77% | Population Fragmented Nuclei (%) [1, 13]: 33% | Population Healthy Nuclei (%) [1, 13]: 17% | Population Hoechst High Intensity Objects (%) [1, 13]: 23% | Population Membrane Permeable-Phenotype (%) [1, 13]: 64% | Population Mitochondria Different-Phenotype (%) [1, 13]: 94% | Population Mitotic Cells (%) [1, 13]: 22% | Population Normal (%) [1, 13]: 76% | Population Pyknosed Nuclei (%) [1, 13]: 49% | Population Tubulin-Different-Phenotype (%) [1, 13]: 100% | Total Cell Count [1, 13]: 189 | Population Apoptotic (%) [1, 14]: 100% | Population Fragmented Nuclei (%) [1, 14]: 16% | Population Healthy Nuclei (%) [1, 14]: 62% | Population Hoechst High Intensity Objects (%) [1, 14]: 18% | Population Membrane Permeable-Phenotype (%) [1, 14]: 58% | Population Mitochondria Different-Phenotype (%) [1, 14]: 87% | Population Mitotic Cells (%) [1, 14]: 0% | Population Normal (%) [1, 14]: 81% | Population Pyknosed Nuclei (%) [1, 14]: 20% | Population Tubulin-Different-Phenotype (%) [1, 14]: 93% | Total Cell Count [1, 14]: 94 | Growth Rate ([2]; 0 h, replicate number 1, timepoint 0 hours): 0 | Growth Rate ([2]; 6 h, replicate number 1, timepoint 6 hours): 0 | Growth Rate ([2]; 12 h, replicate number 1, timepoint 12 hours): 0 | Growth Rate ([2]; 18 h, replicate number 1, timepoint 18 hours): 0 | Growth Rate ([2]; 24 h, replicate number 1, timepoint 24 hours): 0
